In ChEMBL document CHEMBL1151981, “Bioactive pyridine-N-oxide disulfides from Allium stipitatum” (J Nat Prod, 2009):
In brackets after ≈: the same amount, converted by molar mass.

Assays:
Format in all cases: functional
[1] = tested on: Staphylococcus aureus; experiment: Antibacterial activity against Staphylococcus aureus SA1199B overexpressing NorA efflux pump after 72 hrs
[2] = tested on: Mycolicibacterium phlei; experiment: Antibacterial activity against Mycobacterium phlei after 72 hrs
In short: (§1)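 Fast-growing mycobacteria obtained from NCTC; cultures grown on Columbia blood agar with 7% defibrinated horse blood at 37 °C for 72 h before MIC determination. Ethambutol and isoniazid served as positive controls.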

[3] = tested on: Staphylococcus aureus; experiment: Antibacterial activity against Staphylococcus aureus EMRSA15 after 72 hrs; settings: EMRSA15, 72 h
In short: (§2)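 S. aureus strains tested in a MIC assay; norfloxacin and oxacillin used as positive controls.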

[4] = tested on: Mycolicibacterium fortuitum; experiment: Antibacterial activity against Mycobacterium fortuitum after 72 hrs; in short: as §1
[5] = tested on: Mycolicibacterium smegmatis; experiment: Antibacterial activity against Mycobacterium smegmatis after 72 hrs; in short: as §1
[6] = tested on: Staphylococcus aureus; experiment: Antibacterial activity against tetracycline-effluxing Staphylococcus aureus XU212 after 72 hrs; settings: XU212, 72 h; in short: as §2
[7] = tested on: Mycobacterium tuberculosis; experiment: Antibacterial activity against Mycobacterium tuberculosis infected in GKO C57BL/6 mouse assessed as bacterial number in spleen at 25 mg/kg/day administered 14 days postinfection via oral gavage for nine consecutive days measured on day 24 postinfection
In short: (§3)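 Female GKO C57BL/6 mice, 8–10 weeks old, infected by low-dose aerosol with M. tuberculosis Erdman (50–100 CFU uptake confirmed day 1). Daily oral gavage in 0.5% methyl cellulose from day 14 for nine consecutive days; isoniazid given at 25 mg/kg/day. Five mice per group, with untreated and pretreatment controls. Lung and spleen CFU log-transformed; one-way ANOVA with Tukey test.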

[8] = tested on: Mycobacterium tuberculosis; experiment: Antibacterial activity against Mycobacterium tuberculosis infected in GKO C57BL/6 mouse assessed as bacterial number in lung at 25 mg/kg/day administered 14 days postinfection via oral gavage for nine consecutive days measured on day 24 postinfection; in short: as §3

`CSSc1ccccc1` gave an MIC [1] of 128 µg/mL (≈ 819 µM), an MIC [2] of over 128 µg/mL and an MIC [3] of over 128 µg/mL. For the same molecule, the MIC [4] was over 128 µg/mL, the MIC [5] was 64 µg/mL (≈ 410 µM) and the MIC [6] was over 128 µg/mL.
`NNC(=O)c1ccncc1` [ISONIAZID] showed a log10cfu [7] of 2.16, an MIC [2] of 128 µg/mL (≈ 933 µM) and a log10cfu [8] of 5.33. It also gave an MIC [4] of 0.25 µg/mL (≈ 1.82 µM) and an MIC [5] of 0.25 µg/mL (≈ 1.82 µM).
`CSSc1cccs1` showed an MIC [1] of 128 µg/mL (≈ 789 µM), an MIC [2] of over 128 µg/mL and an MIC [3] of over 128 µg/mL. It also gave an MIC [4] of over 128 µg/mL, an MIC [5] of 64 µg/mL (≈ 394 µM) and an MIC [6] of over 128 µg/mL.
In the case of `CSSc1ccc2ccccc2n1`, the MIC [1] is reported as 4 µg/mL (≈ 19.3 µM), the MIC [2] is reported as 8 µg/mL (≈ 38.6 µM) and the MIC [3] is reported as 4 µg/mL (≈ 19.3 µM). The MIC [4] was 4 µg/mL (≈ 19.3 µM), the MIC [5] was 8 µg/mL (≈ 38.6 µM) and the MIC [6] was 4 µg/mL (≈ 19.3 µM).
`CSSc1ncccn1` showed an MIC [1] of 2 µg/mL (≈ 12.6 µM), an MIC [2] of 16 µg/mL (≈ 101 µM) and an MIC [3] of 2 µg/mL (≈ 12.6 µM). For the same molecule, the MIC [4] was 8 µg/mL (≈ 50.6 µM), the MIC [5] was 8 µg/mL (≈ 50.6 µM) and the MIC [6] was 4 µg/mL (≈ 25.3 µM).
With `[O-][n+]1ccccc1SSc1cccc[n+]1[O-]` [DIPYRITHIONE] the MIC [1] was 1 µg/mL (≈ 3.96 µM), the MIC [2] was 16 µg/mL (≈ 63.4 µM) and the MIC [3] was 0.5 µg/mL (≈ 1.98 µM). For the same molecule, the MIC [4] was 16 µg/mL (≈ 63.4 µM), the MIC [5] was 16 µg/mL (≈ 63.4 µM) and the MIC [6] was 1 µg/mL (≈ 3.96 µM).
Molecule `Cc1onc(-c2ccccc2)c1C(=O)N[C@@H]1C(=O)N2[C@@H]1SC(C)(C)[C@@H]2C(=O)O` [OXACILLIN] has an MIC [1] of 0.25 µg/mL (≈ 0.623 µM), an MIC [3] of 32 µg/mL (≈ 79.7 µM) and an MIC [6] of 128 µg/mL (≈ 319 µM).
